{"source": "ChEMBL document CHEMBL4038269", "about": "“Design, synthesis and evaluation of novel feruloyl-donepezil hybrids as potential multitarget drugs for the treatment of Alzheimer's disease” (Eur J Med Chem, 2017)", "key": {"[1]": {"target": "Acetylcholinesterase (Electrophorus electricus) (UniProt O42275)", "sequence (O42275 24-633 limits assumed)": "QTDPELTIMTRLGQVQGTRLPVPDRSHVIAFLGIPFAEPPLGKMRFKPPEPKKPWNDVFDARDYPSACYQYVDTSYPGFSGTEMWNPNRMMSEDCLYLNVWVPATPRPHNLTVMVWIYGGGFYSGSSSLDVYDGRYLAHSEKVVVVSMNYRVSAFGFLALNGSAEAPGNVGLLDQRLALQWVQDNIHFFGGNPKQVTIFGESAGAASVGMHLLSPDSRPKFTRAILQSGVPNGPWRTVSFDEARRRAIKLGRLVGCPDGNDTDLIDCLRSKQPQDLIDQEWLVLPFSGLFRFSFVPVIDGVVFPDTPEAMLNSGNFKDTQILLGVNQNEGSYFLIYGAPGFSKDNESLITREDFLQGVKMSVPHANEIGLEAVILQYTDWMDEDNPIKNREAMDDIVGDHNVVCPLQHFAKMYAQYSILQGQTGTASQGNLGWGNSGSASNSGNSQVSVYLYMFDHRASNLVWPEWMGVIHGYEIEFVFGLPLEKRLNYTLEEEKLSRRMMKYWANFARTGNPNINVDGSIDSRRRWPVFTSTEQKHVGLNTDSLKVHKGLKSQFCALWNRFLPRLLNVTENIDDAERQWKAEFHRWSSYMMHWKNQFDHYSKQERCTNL", "experiment": "Inhibition of Electrophorus electricus AChE at 30 uM using acetylthiocholine iodide as substrate pretreated for 10 mins followed by substrate addition measured at 12 secs interval for 5 mins by Ellman's method relative to control", "method_in_brief": "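Enzyme (0.5 U/mL) with DTNB (10 mM) in 0.1 M sodium phosphate pH 7.4; compound at 30 μM preincubated 10 min, then acetylthiocholine or butyrylthiocholine iodide added ([…]); A412 read every 12 s for 5 min. Velocity as percent of vehicle control; means and pooled SD from 2-4 experiments in triplicate. DMSO ≤0.2% final.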"}, "Mus musculus [2]": {"test_system": "Mus musculus", "experiment": "Antinociceptive activity in carrageenan-induced Swiss mouse model of mechanical hyperalgesia at 100 umol/kg, po pretreated for 1 hr followed by carrageenan challenge measured at 3 hrs post dose by Von Frey filament assay", "assay_type": "functional, organism-based", "method_in_brief": "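Male Swiss mice (n=8) dosed orally with 100 µmol/kg or vehicle 1 h before intraplantar carrageenan (100 µg/paw). Mechanical threshold measured by up-and-down Von Frey method after 60 min acclimation on a wire screen. Started at 0.4 g filament, ≥6 trials at 10 s intervals, about 4 s per application. Reported as mean threshold in grams ± SEM.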"}, "Mus musculus [3]": {"test_system": "Mus musculus", "experiment": "Anti-inflammatory activity in Swiss mouse model of LPS-induced peritonitis assessed as inhibition of leukocyte migration at 100 umol/kg, po pretreated for 30 mins followed by LPS challenge measured after 4 hrs by Neubauer chamber method", "assay_type": "functional, organism-based", "method_in_brief": "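Adult male Swiss mice (22-28 g), n=8 per group, dosed orally with 100 µmol/kg or vehicle (saline + DMSO 2%). 30 min later E. coli 026:B6 LPS, 100 µg/kg i.p. in sterile saline. Killed at 4 h by halothane overdose. Peritoneum lavaged with 10 ml PBS containing 0.5% sodium citrate. Total leukocytes counted in a Neubauer chamber, expressed as cells per cavity, mean ± SEM.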"}}, "note": "Calls of active or inactive are those of the source.", "data": [{"smiles": "COc1cc(/C=C/C(=O)OCC2CCN(Cc3ccccc3)CC2)ccc1O", "values": [{"measurement": "inhibition", "setting": "[1]", "result": 50, "unit": "%"}, {"measurement": "Activity", "setting": "Mus musculus [2]", "result": "Active"}, {"measurement": "inhibition", "setting": "Mus musculus [3]", "result": "Active"}]}]}
